Assay results reported in ChEMBL document CHEMBL4610079, “Anti-inflammatory Flavanones and Flavones from Tephrosia linearis” (2020).

How the values were obtained:
Type in all cases: functional
PBMC [1] = experiment: Antiinflammatory activity in LPS-induced human PBMC cells assessed as IL-1beta release at 100 uM after 24 hrs by luminex based bead assay relative to control
Outline: (§1)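 Pooled cryopreserved human PBMCs from three donors were thawed and resuspended in RPMI 1640 with 10% FBS, at 100 000 cells/well. Each test item was given at 100 μM from a 20 mM DMSO stock, with 0.5% final DMSO. It was co-incubated with 10 μg/mL LPS for 24 h at 37 °C and 5% CO2. Supernatant was read by MagPix cytokine bead array, expressed as % of LPS control, n = 1.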

PBMC [2] = experiment: Antiinflammatory activity in LPS-induced human PBMC cells assessed as IL-2 release at 100 uM after 24 hrs by luminex based bead assay relative to control; outline: as §1
PBMC [3] = experiment: Antiinflammatory activity in LPS-induced human PBMC cells assessed as IL-6 release at 100 uM after 24 hrs by luminex based bead assay relative to control; outline: as §1
PBMC [4] = experiment: Antiinflammatory activity in LPS-induced human PBMC cells assessed as GM-CSF release at 100 uM after 24 hrs by luminex based bead assay relative to control; outline: as §1
PBMC [5] = experiment: Antiinflammatory activity in LPS-induced human PBMC cells assessed as TNFalpha release at 100 uM after 24 hrs by luminex based bead assay relative to control; outline: as §1

Row | Structure (SMILES) | Activity (PBMC [1]) | Activity (PBMC [2]) | Activity (PBMC [3]) | Activity (PBMC [4]) | Activity (PBMC [5])
1 | C=C(C)/C=C/c1c2c(c(OC)c3c(=O)cc(-c4ccccc4)oc13)C=CC(C)(C)O2 | 75.85% | 57.6% | 97.43% | 83.73% | 3.15%
2 | COc1cc(O)c2c(=O)cc(-c3ccc(O)c(OC)c3)oc2c1 [VELUTIN] | 0.8% | 57.6% | 0.09% | 8.63% | 0.92%
3 | COc1cc([C@@H]2CC(=O)c3cc(OC)c(O)cc3O2)ccc1O | 220.43% | 57.6% | 100% | 35.76% | 12.55%
4 | COc1c2c(c(/C=C\C(C)(C)O)c3oc(-c4ccccc4)cc(=O)c13)OC(C)(C)C=C2 | 1.18% | 57.6% | 0% | 8.63% | 0.17%
5 | C=C(C)C(O)Cc1c(O)cc2oc(-c3ccc(O)cc3)cc(=O)c2c1O (stereo not given) | 103.28% | 57.64% | 238.54% | 38.92% | 5.2%
6 | COc1cc2c(c(O)c1CC=C(C)C)C(=O)C[C@@H](c1ccc(O)cc1)O2 | 102.34% | 57.64% | 19.57% | 46.89% | 6.38%
7 | COc1c(O)cc2oc(-c3ccc(O)c(O)c3)c(O[C@@H]3O[C@@H](C)[C@H](O)[C@@H](O)[C@H]3O)c(=O)c2c1O | 4.81% | 57.6% | 0.64% | 8.63% | 0.54%
8 | CC(C)Cc1ccc(C(C)C(=O)O)cc1 (stereo not given) [IBUPROFEN] | 199.29% | 80.33% | 46.46% | 47.76% | 12.23%
9 | COc1cc(-c2cc(=O)c3cc(OC)c(O)cc3o2)ccc1O | 170.51% | 17.72% | 43.11% | 17.39% | 4.03%
10 | C=C(C)C(O)Cc1c(OC)cc2c(c1O)C(=O)C[C@@H](c1ccc(O)cc1)O2 (stereo not given in full) | 53.77% | 17.72% | 25.79% | 32.47% | 4.03%
11 | CC1(C)C=Cc2c(cc(O)c3c(=O)cc(-c4ccc(O)cc4)oc23)O1 [ATALANTOFLAVONE] | 48.35% | 57.64% | 7.23% | 4.87% | 1.12%
12 | COc1c2c(c(/C=C/C(C)(C)OC)c3oc(-c4ccccc4)cc(=O)c13)OC(C)(C)C=C2 | 68.27% | 57.6% | 10.89% | 17.39% | 0.92%
13 | O=c1cc(-c2ccc(O)cc2)oc2cc(O)cc(O)c12 [APIGENIN] | 105.17% | 57.6% | 48.33% | 32.47% | 4.22%
14 | CC(C)=CCc1c(O)cc2oc(-c3ccc(O)cc3)cc(=O)c2c1O | 40.83% | 17.72% | 24.72% | 48.79% | 5.01%
15 | C=C(C)/C=C/c1c2c(c(O)c3c(=O)cc(-c4ccccc4)oc13)C=CC(C)(C)O2 | 169.84% | 17.72% | 622.32% | 78.39% | 1.89%
16 | COc1cc(-c2cc(=O)c3ccc(O)cc3o2)ccc1O | 109.22% | 57.64% | 100% | 92.58% | 3.64%
17 | CC(=O)OCC1(C)C=Cc2c(cc(O)c3c2O[C@H](c2ccccc2)CC3=O)O1 (stereo not given in full) | 157.09% | 17.72% | 43.39% | 40.97% | 2.66%
18 | O=c1cc(-c2ccc(O)c(O)c2)oc2cc(O)cc(O)c12 [LUTEOLIN] | 0.67% | 57.6% | 0.04% | 8.63% | 0.17%
19 | COc1cc2oc(-c3ccc(O)c(O)c3)c(O[C@@H]3O[C@@H](C)[C@H](O)[C@@H](O)[C@H]3O)c(=O)c2c(O)c1OC | 148.44% | 17.72% | 24.94% | 48.79% | 3.83%
